Most compounds without a hit are left out; they make up all but 2.7% or so of the library.
OXTR potentiator: potentiates the human oxytocin receptor response; P30559; activation, % at 3 µM; CHO-OTR cells, Fluo-8 calcium fluorescence, potentiator mode; 0% = oxytocin EC15, 100% = EC100; actives 0.061% (n = 320,000);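 active means activation above that plate's cutoff, the mean activation of tested compounds plus 3 SD, cut at about 6.6% in these data, passing the limit was not always enough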;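 further: 100% uses oxytocin at 75 nM as the full agonist control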
Target sequence (P30559 whole entry, looked up): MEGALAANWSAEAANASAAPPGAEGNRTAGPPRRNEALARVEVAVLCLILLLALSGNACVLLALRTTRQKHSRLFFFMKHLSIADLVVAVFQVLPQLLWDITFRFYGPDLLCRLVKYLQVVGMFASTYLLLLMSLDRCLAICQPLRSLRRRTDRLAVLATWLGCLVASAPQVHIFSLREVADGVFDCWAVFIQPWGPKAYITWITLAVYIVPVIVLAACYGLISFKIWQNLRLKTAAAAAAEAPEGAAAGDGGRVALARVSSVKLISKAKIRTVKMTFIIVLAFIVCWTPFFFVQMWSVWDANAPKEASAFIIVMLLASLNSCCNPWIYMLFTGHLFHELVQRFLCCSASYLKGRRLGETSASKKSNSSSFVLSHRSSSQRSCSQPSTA
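Assay system: CHO cell line stably expressing human OTR. Reagent: EC15 oxytocin agonist. Dosing: single dose, 3.0 µM nominal final compound concentration. Timing: compound 6 min at room temperature before oxytocin, 100 s read. Signal: kinetic Fluo-8 calcium fluorescence. Controls: oxytocin EC15 low and EC100 high.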
CHO parental Ca: signal in parental CHO cells, OX1R antagonist counter-screen; parental CHO-K1, ATP-induced calcium, Fluo-8 fluorescence; inhibition, % at 5.6 µM; actives 0.63% (n = 330,000); AID 463079;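 active means inhibition above that plate's mean sample inhibition plus 3 SD, cut at about 26% in these data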;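 further: 0% = ATP-challenged DMSO wells and 100% = DMSO wells without ATP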
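Material: parental CHO cells / Compound: single nominal dose of 5.6 µM per compound / Signal: Fluo-8 fluorescence / Replicates: singlicate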
OX1R antag-1: blocks the human orexin 1 receptor. O43613. OX1R-expressing cells, FRET antagonist read-out. inhibition, % at 6.6 µM. actives 1.8% (n = 330,000). AID 485270; in the data active means inhibition mostly above about 38%, no sharp cut-off; inactive means mostly below about 40%;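 further: 0% = agonist challenge alone and 100% = reference antagonist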
OX1R antag-2: antagonists of human orexin 1 receptor; O43613; CHO/OX1R cells, Fluo-8 calcium fluorescence, orexin A; inhibition, % at 5 µM; actives 0.43% (n = 330,000);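 active means inhibition above its plate's threshold, mean inhibition of all tested compounds on the plate plus 3 SD, cut at about 37% in these data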;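 further: 0% = orexin A challenge wells and 100% = SB-334867-A antagonist wells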
V1R ag counter: counter-screen for oxytocin receptor agonists: human V1a receptor agonists | actives 0.25% (n = 320,000) | P37288 | CHO-V1R cells, Fluo-8 calcium fluorescence, agonist mode; 0% DMSO, 100% 3 nM vasopressin | activation, % at 3 µM | AID 2797;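 active means activation above the mean activation of all tested compounds plus 3 SD, per screening run, cut at about 20% in these data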;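 further: signal is peak over basal fluorescence ratio across a 100 second FLIPR read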
OXTR agonist: human OXTR agonism; CHO-OTR cells, Fluo-8 calcium fluorescence; normalized: DMSO 0%, oxytocin 100%; activation, % at 3 µM; actives 0.32% (n = 320,000);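 active means activation above the mean of all tested compounds plus 3 SD, cutoff set per screening run, cut at about 20% in these data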;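 further: peak over basal fluorescence ratio from a 100 s FLIPR kinetic read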
OX1R HTRF confirm: OX1R (human) antagonism, HTRF confirmed | shares compounds with OX1R antag-1 | OX1R-expressing cells, HTRF antagonist assay | inhibition, % at 6.6 µM | actives 49% (n = 1,800) | AID 492964; in the data active means inhibition above about 55%;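 further: CHO cells expressing OX1R stimulated with orexin A at about EC80; 0% = agonist challenge alone and 100% = reference antagonist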
CHO-K1 HTRF: counter-screen: parental CHO-K1 HTRF response. shares compounds with OX1R antag-1. parental CHO-K1 cells, HTRF counterscreen. inhibition, % at 6.6 µM. actives 48% (n = 1,800). AID 493232; in the data active means inhibition above about 17%;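 further: 0% = agonist challenge with vehicle and 100% = vehicle alone without agonist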
* marks the source's active call; other numbers are inactive results; / = no result given.

SMILES | OXTR potentiator | CHO parental Ca | OX1R antag-1 | OX1R antag-2 | V1R ag counter | OXTR agonist | OX1R HTRF confirm | CHO-K1 HTRF
CCOP1(=O)OCC2OC(n3cnc4c(N)ncnc43)C(O)C2O1 (stereo unspecified) | -14 | 4 | 18 | -4 | 0 | 0 | / | /
COc1cc2c(cc1O)CC[n+]1cc3c(OC)c(OC)ccc3cc1-2 | -4 | -12 | 77* | -5 | 0 | 0 | 42 | 37*
CC(C)OCCCN(C)C1CCN(S(=O)(=O)c2ccc(-c3cc(C(F)(F)F)no3)s2)CC1 | -21 | -9 | 15 | -7 | 8 | 2 | / | /
Cc1ccc(C(=O)NC(Cc2ccccc2C(F)(F)F)C(=O)O)cc1 (stereo unspecified) | / | -2 | 11 | -12 | / | / | / | /
O=c1c2ccccc2oc2cc(-c3ccc(CN4CCOCC4)cc3)ccc12 | -5 | -16 | 7 | 7 | 5 | 6 | / | /
O=C(c1nc2nc(-c3ccccc3)cc(C(F)(F)F)n2n1)N1CCOCC1 | -2 | -4 | 77* | 0 | 0 | -1 | 22 | 27*
Cc1onc(-c2ccccc2Cl)c1C(=O)NNC(=O)c1cccc(F)c1 | -4 | -19 | 15 | -9 | 1 | 0 | / | /
Cn1c(=O)c(=O)n(C)c2cc([N+](=O)[O-])c([N+](=O)[O-])cc21 | 3 | -6 | 115* | 0 | 0 | -1 | 43 | 63*
O=[N+]([O-])c1cccc(OCc2cn3cccnc3n2)c1 | 1 | -7 | 130* | -13 | 1 | 0 | 30 | 27*
CSc1ccc(CNC(=O)Cc2ccc(NC(=O)C3=C(C)OCCS3)cc2)cc1 | -9 | -6 | 7 | -16 | 3 | 14 | / | /
Oc1ccc(Cl)cc1CNc1cnc2ccccc2c1 | -6 | 18 | 7 | -3 | 8 | 17 | / | /
c1ccc2nc3c(nc2c1)CCCC3 | -5 | -3 | -3 | -10 | 0 | 0 | / | /
N#C/C(=C/c1ccc(Br)o1)C(N)=O | -6 | -12 | 79* | -11 | 1 | 0 | 44 | 12
Cc1ccc(NC(=O)c2oc3ccccc3c2C)nc1 | -7 | -12 | 84* | 14 | 1 | -2 | 79* | 3
Cc1cnc2cc([N+](=O)[O-])ccc2n1 | -4 | -10 | 101* | 2 | 1 | -1 | 66* | 84*
COc1cccc(N2CCN(C(=O)CN(c3ccc(C)cc3)S(=O)(=O)c3c(C)n[nH]c3C)CC2)c1 | -5 | -15 | -1 | -33 | 0 | 1 | / | /
Cc1ncc(CO)c2cc(C(N)=O)c(=Nc3ccccc3)oc12 | -10 | -13 | 150* | -19 | 2 | 0 | 31 | 42*
N=c1c(C(=O)NCc2ccco2)cc2c(=O)n3ccccc3nc2n1CCc1ccccc1 | -7 | -28 | 114* | -32 | 0 | -2 | 51 | 42*
Cc1ccc(NS(=O)(=O)c2cc(C(=O)Nc3cccc(N(C)S(C)(=O)=O)c3)ccc2C)c(C)c1 | -13 | 4 | 40 | 14 | 2 | -1 | / | /
O=C(Oc1ccc(Br)cc1C(=S)N1CCCCC1)c1cc([N+](=O)[O-])cc([N+](=O)[O-])c1 | -10 | -6 | 130* | -19 | -1 | -1 | 73* | 70*
Cc1cccc(C)c1NC(=O)C(=O)NCC1CCCN1S(=O)(=O)c1ccccc1 (stereo unspecified) | -12 | -21 | 33 | 27 | 0 | -2 | / | /
Cc1ccc2ncnc(Nc3ccc(C)c(C)c3)c2c1 | -4 | -13 | 78* | -29 | 7 | -2 | 42 | 12
COc1ccc(/C=C2\N=C(SC)NC2=O)cc1 | -3 | -3 | 21 | 12 | 1 | 0 | / | /
Cc1nnc(N/N=C/c2ccc([N+](=O)[O-])cc2)n1N | 0 | 3 | 127* | -5 | 0 | 0 | 38 | 76*
Cc1ccc(C2(C)NC(=O)N(CC(=O)NCc3ccccc3Cl)C2=O)cc1 (stereo unspecified) | -18 | -9 | 5 | -6 | 3 | -2 | / | /
SMILES | OXTR potentiator | CHO parental Ca | OX1R antag-1 | OX1R antag-2 | V1R ag counter | OXTR agonist | OX1R HTRF confirm | CHO-K1 HTRF
COc1ccc(C(=O)N/C(=C\c2cn(S(=O)(=O)N(C)C)c3ccccc23)C(=O)N2CCOCC2)cc1 | -2 | -26 | 10 | -21 | 5 | 1 | / | /
Cc1nc2nc[nH]n2c(=O)c1NS(=O)(=O)c1ccc(F)cc1 | -9 | 1 | 8 | 0 | 1 | 0 | / | /
CCNC1=C(Cl)C(=O)c2ccccc2C1=O | -12 | 8 | 178* | -15 | -2 | -2 | 58* | 93*
COc1ccc2ccccc2c1/C=N/NC(=O)c1cccc(Br)c1 | -4 | -27 | 47 | -9 | 0 | -2 | / | /
O=[N+]([O-])c1cccc(/C=N/n2cnnc2)c1 | 1 | 0 | 77* | -5 | 2 | 0 | 26 | 31*
CCOc1ccc(N(CC(=O)N2CCOCC2)S(=O)(=O)c2ccc(F)cc2)cc1 | -5 | -7 | 6 | -9 | 0 | 0 | / | /
CCN(CC(=O)Nc1ccc(NC(C)=O)cc1)C(=O)C1COc2ccccc2O1 (stereo unspecified) | -2 | -7 | 4 | -18 | 0 | 1 | / | /
COc1cccc(C(=O)Nc2cccc(-c3nnc(-c4ccco4)o3)c2)c1 | -7 | -22 | 104* | -25 | -1 | -2 | 35 | 5
Cc1ccccc1CNC(=O)c1ccccc1NS(C)(=O)=O | -3 | -12 | 105* | 0 | -1 | 0 | 26 | 0
Cc1ccc(C(C)C)c(OCC(=O)c2c(O)c3ccccc3oc2=O)c1 | -7 | -8 | 82* | -14 | 2 | 0 | 36 | 2
O=[N+]([O-])c1cc(C(F)(F)F)ccc1NCC1CCCO1 (stereo unspecified) | -6 | -7 | 5 | -4 | 1 | 0 | / | /
CC(C)(CO)Nc1ccc([N+](=O)[O-])cc1[N+](=O)[O-] | -13 | 1 | 94* | 5 | 2 | 2 | 34 | 38*
Cc1cc(=O)n2[nH]c(=O)c(N=Nc3ccccc3)c2[nH]1 | -4 | -5 | 126* | -3 | -1 | 0 | 49 | 58*
O=C1Nc2ccc(S(=O)(=O)N3CCCC3)c3cccc1c23 | -7 | -6 | 19 | -8 | 1 | 1 | / | /
CCN1C(=O)[C@@H]2[C@@H](c3ccc(-c4ccc(F)cc4)c(OC)c3)N3CCCC[C@@]3(C(=O)OC)[C@@H]2C1=O | -8 | -41 | 82* | -6 | 1 | -1 | 42 | -3
CCOC(=O)Cc1csc(NC(=O)CSc2ncnc3c2cnn3-c2ccc(OC)cc2)n1 | -19 | 13 | 80* | 29 | 4 | 1 | 27 | 4
Cc1ccc(C)c(NC(=O)CN(C)C(=O)C2CCN(C(=O)Nc3ccccc3)CC2)c1 | -1 | -23 | 0 | -14 | 0 | -1 | / | /
Cc1cccnc1-n1c(CCN2C(=O)c3ccccc3C2=O)nc2ccccc2c1=O | -6 | -19 | 92* | 25 | 0 | -2 | 85* | 2

Source: PubChem
